Values after ≈ are worked out from the molar mass of the structure shown.
Key:
[1] = Cytotoxicity against human NZOV9 cells harboring PI3K p110alpha Y1021C mutant assessed as inhibition of [3H]thymidine incorporation measured after 5 days; format: functional, cell-based
In short: (§1)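 Early-passage lines grown in α-MEM with insulin, transferrin, selenite and 5% FBS. Wells seeded with 1000 cells; inhibitor in dilution steps up to a maximum of 20. Five days under 5% O₂/5% CO₂/90% N₂, ³H-thymidine added for the last 6 h. Duplicates per dose; fit y = y₀ + ae^−bx; IC50 = 50% reduction in incorporation.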

[2] = molecular target: T1, Phosphatidylinositol 4,5-bisphosphate 3-kinase catalytic subunit delta isoform (Homo sapiens, UniProt O00329); assay: Inhibition of recombinant PI3K p110delta using L-alpha-phosphatidylinositol as substrate and [gamma33P]ATP after 60 mins by thin layer chromatographic technique
T1 sequence (O00329 whole entry): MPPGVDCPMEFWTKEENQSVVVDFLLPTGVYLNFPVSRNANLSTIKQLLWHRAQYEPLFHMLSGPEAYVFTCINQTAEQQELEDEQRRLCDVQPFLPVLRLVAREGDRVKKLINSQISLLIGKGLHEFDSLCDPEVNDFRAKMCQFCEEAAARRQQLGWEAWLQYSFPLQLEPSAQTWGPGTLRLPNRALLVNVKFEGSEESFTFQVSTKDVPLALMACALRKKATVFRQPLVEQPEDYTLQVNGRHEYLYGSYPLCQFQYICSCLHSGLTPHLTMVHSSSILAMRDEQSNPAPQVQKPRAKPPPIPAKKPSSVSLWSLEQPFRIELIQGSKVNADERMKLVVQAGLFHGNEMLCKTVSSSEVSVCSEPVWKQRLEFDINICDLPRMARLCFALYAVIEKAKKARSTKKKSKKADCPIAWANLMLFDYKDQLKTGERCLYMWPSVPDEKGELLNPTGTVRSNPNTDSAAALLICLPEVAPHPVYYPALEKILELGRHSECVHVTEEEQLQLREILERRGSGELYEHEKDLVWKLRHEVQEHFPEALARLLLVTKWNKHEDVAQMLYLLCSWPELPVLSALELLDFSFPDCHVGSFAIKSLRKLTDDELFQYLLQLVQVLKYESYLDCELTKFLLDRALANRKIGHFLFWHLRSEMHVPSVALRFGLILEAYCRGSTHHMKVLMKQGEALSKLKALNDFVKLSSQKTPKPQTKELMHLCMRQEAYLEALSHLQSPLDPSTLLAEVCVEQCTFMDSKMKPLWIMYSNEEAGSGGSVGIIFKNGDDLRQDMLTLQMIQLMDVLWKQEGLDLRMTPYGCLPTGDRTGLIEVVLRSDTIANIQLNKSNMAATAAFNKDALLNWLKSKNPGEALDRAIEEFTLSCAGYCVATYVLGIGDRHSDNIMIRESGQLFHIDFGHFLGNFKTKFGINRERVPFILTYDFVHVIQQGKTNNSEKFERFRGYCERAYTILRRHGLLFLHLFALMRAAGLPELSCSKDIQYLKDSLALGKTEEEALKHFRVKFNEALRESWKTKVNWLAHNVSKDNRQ
In short: (§2)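 In-house recombinant enzyme (0.1 µg) with L-α-phosphatidylinositol in 40 mM Tris-HCl pH 7.4, 200 mM NaCl, 1 mM EDTA; DMSO 1% final. Started with 5 mM MgCl₂, 100 µM ATP plus [γ-³³P]ATP; 1 h at room temperature, stopped with 1 M HCl. Lipids extracted, separated by TLC, phosphorimaged. Nine inhibitor concentrations; two experiments, IC50 averaged.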

[3] = molecular target: Phosphatidylinositol 4,5-bisphosphate 3-kinase catalytic subunit beta isoform (Homo sapiens, UniProt P42338); assay: Inhibition of recombinant PI3K p110beta using L-alpha-phosphatidylinositol as substrate and [gamma33P]ATP after 60 mins by thin layer chromatographic technique; in short: as §2
Sequence of Phosphatidylinositol 4,5-bisphosphate 3-kinase catalytic subunit beta isoform (P42338 whole entry, canonical isoform): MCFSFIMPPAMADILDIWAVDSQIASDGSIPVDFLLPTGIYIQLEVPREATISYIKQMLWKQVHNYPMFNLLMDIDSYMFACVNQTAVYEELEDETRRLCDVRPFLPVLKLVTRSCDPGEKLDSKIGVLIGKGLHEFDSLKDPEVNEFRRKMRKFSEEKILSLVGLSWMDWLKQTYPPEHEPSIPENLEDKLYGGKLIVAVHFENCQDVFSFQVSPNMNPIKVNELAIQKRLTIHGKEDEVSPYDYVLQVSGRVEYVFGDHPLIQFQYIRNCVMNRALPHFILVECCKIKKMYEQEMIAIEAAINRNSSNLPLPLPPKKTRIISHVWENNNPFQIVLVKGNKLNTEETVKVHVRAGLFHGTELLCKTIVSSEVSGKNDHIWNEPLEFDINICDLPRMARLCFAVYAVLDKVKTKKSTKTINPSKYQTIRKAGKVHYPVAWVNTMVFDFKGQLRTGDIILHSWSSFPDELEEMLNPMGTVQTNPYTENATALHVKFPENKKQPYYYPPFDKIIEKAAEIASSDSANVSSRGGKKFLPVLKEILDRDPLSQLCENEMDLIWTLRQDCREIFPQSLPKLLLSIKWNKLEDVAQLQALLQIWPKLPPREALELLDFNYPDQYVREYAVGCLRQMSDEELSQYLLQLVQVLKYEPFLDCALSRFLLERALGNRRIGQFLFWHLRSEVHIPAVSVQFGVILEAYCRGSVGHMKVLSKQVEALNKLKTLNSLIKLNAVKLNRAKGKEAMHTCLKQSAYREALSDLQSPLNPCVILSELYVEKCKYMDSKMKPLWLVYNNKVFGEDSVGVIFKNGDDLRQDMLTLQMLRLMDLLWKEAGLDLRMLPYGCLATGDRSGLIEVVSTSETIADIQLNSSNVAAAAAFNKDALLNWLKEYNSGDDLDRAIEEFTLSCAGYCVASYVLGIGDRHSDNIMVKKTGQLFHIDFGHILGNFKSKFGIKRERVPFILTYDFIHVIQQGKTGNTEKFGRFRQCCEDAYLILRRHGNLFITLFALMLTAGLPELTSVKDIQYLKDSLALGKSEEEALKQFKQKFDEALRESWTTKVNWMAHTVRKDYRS

[4] = Cytotoxicity against human NZB5 cells assessed as inhibition of [3H]thymidine incorporation measured after 5 days; format: functional, cell-based; in short: as §1
[5] = molecular target: Phosphatidylinositol 4,5-bisphosphate 3-kinase catalytic subunit alpha isoform (Homo sapiens, UniProt P42336); assay: Inhibition of recombinant PI3K p110alpha using L-alpha-phosphatidylinositol as substrate and [gamma33P]ATP after 60 mins by thin layer chromatographic technique; in short: as §2
Sequence of Phosphatidylinositol 4,5-bisphosphate 3-kinase catalytic subunit alpha isoform (P42336 whole entry, canonical isoform): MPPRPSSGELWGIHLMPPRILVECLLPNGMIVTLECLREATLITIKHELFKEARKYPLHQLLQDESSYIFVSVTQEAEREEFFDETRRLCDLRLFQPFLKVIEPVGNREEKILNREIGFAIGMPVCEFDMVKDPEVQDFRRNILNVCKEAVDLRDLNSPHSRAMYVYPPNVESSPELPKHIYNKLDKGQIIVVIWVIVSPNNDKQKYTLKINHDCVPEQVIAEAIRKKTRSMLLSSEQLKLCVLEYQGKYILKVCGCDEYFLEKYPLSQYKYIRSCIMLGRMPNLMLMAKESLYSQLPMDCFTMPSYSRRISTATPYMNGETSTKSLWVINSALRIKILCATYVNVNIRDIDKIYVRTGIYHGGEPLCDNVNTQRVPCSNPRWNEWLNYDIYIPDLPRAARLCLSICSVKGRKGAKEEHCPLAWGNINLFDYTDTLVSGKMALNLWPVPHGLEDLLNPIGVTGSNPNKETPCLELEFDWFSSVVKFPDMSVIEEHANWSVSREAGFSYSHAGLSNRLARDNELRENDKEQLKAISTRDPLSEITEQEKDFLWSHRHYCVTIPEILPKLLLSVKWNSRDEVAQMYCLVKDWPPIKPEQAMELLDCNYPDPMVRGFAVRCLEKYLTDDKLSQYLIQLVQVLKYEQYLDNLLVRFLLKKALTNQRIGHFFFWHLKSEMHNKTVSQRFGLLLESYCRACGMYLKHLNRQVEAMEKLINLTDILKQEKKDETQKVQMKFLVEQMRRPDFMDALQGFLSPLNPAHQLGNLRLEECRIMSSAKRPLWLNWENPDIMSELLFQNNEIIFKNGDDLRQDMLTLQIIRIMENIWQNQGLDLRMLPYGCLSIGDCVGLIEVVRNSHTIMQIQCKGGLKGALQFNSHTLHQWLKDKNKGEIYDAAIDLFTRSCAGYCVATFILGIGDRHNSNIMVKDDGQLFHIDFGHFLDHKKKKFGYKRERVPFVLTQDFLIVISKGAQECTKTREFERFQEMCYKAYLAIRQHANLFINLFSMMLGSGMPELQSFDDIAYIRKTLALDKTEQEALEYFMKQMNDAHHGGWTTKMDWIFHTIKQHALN

[6] = Aqueous solubility of the compound; format: physicochemical; settings: water
In short: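 Solid mixed with water to make 2 mM, sonicated 15 min, centrifuged 13000 rpm for 6 min. Clear supernatant diluted 2-fold with water, recentrifuged and injected on HPLC. Peak area compared with a DMSO standard solution of the compound, correcting for dilution and injection volume.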

HCT-116 = assay: Antitumor activity against human HCT116 cells xenografted in Rag1 knockout mouse assessed as tumor growth delay at 20 mg/kg, ip QD measured on day 10 relative to untreated control; format: functional; settings: route intraperitoneal
In short: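 Male Rag1−/− mice (age-matched, SPF) inoculated s.c. with 5 × 10⁶ HCT-116 cells in PBS. Dosing started at ~150 mm³ tumours: q.d. i.p. in 7.5% DMSO, 42.5% PEG-400, 20% 2-hydroxypropyl-β-cyclodextrin, 30% water; controls received vehicle. Volume = (L × w²) × π/6, measured three times weekly; bodyweight daily. Treatment stopped if mean weight loss >15%; 1-way ANOVA with Holm–Sidak.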

| Compound | IC50 [2] [nM] | IC50 [3] [nM] | IC50 [5] [nM] | solubility [6] [µg/mL] | IC50 [1] [nM] | IC50 [4] [nM] | Activity (HCT-116) [%] |
| --- | --- | --- | --- | --- | --- | --- | --- |
| Cc1ccc(Br)cc1S(=O)(=O)N(C)/N=C/c1cnn2ccc(C#N)cc12 | 180 | 620 | 13 | – | 570 | 700 | – |
| Cc1cc([N+](=O)[O-])ccc1S(=O)(=O)N(C)/N=C/c1cnn2ccc(C#N)cc12 | > 1000 | > 1000 | 65 | – | > 20000 | > 20000 | – |
| CCN(CC)CCN(/N=C/c1cnn2ccc(C#N)cc12)S(=O)(=O)c1cc([N+](=O)[O-])ccc1C | 110 | > 1000 | 82 | – | 1700 | 3500 | – |
| Cc1ccc(N)cc1S(=O)(=O)N(C)/N=C/c1cnn2ccc(C#N)cc12 | > 1000 | > 1000 | > 1000 | – | – | – | – |
| CN(/N=C/c1cnn2ccc(C#N)cc12)S(=O)(=O)c1cc([N+](=O)[O-])ccc1F | 120 | 44 | 4.7 | – | 400 | 480 | – |
| Cc1ccc(C(=O)O)cc1S(=O)(=O)N(C)/N=C/c1cnn2ccc(C#N)cc12 | > 1000 | > 1000 | > 1000 | – | > 20000 | > 20000 | – |
| Cc1cccc([N+](=O)[O-])c1S(=O)(=O)N(C)/N=C/c1cnn2ccc(C#N)cc12 | 100 | 340 | 14 | – | 7600 | 3700 | – |
| Cc1ccc([N+](=O)[O-])cc1CN(C)/N=C/c1cnn2ccc(C#N)cc12 | 37 | 79 | 40 | – | 1900 | 1700 | – |
| CC(C)c1ccc([N+](=O)[O-])cc1S(=O)(=O)N(C)/N=C/c1cnn2ccc(C#N)cc12 | 39 | 300 | 1.8 | – | 260 | 180 | – |
| Cc1ccc([N+](=O)[O-])cc1S(=O)(=O)N(Cc1ccccc1)/N=C/c1cnn2ccc(C#N)cc12 | 32 | > 1000 | 27 | – | 2500 | – | – |
| Cc1c([N+](=O)[O-])cccc1S(=O)(=O)N(C)/N=C/c1cnn2ccc(C#N)cc12 | > 1000 | > 1000 | > 1000 | – | > 20000 | > 20000 | – |
| Cc1ccc(C(F)(F)F)cc1S(=O)(=O)N(C)/N=C/c1cnn2ccc(C#N)cc12 | 35 | 60 | 21 | – | 1300 | 980 | – |
| CC(=O)Nc1ccc(C)c(S(=O)(=O)N(C)/N=C/c2cnn3ccc(C#N)cc23)c1 | > 1000 | > 1000 | > 1000 | – | > 20000 | > 20000 | – |
| Cc1ccc([N+](=O)[O-])cc1S(=O)(=O)N(CCN(C)C)/N=C/c1cnn2ccc(C#N)cc12 | 180 | 490 | 77 | – | 390 | 360 | – |
| Cc1ccccc1S(=O)(=O)N(C)/N=C/c1cnn2ccc(C#N)cc12 | 2000 | > 1000 | 700 | – | 12000 | > 20000 | – |
| Cc1ccc([N+](=O)[O-])cc1C(=O)N(C)/N=C/c1cnn2ccc(C#N)cc12 | 8.6 | 68 | 17 | – | > 20000 | > 20000 | – |
| Cc1ccc(S(C)(=O)=O)cc1S(=O)(=O)N(C)/N=C/c1cnn2ccc(C#N)cc12 | 200 | 830 | 350 | – | 620 | 500 | – |
| Cc1ccc([N+](=O)[O-])cc1S(=O)(=O)N(CCN1CCCCC1)/N=C/c1cnn2ccc(C#N)cc12 | 89 | > 1000 | 140 | – | 490 | 1100 | – |
| COC(=O)c1ccc(C)c(S(=O)(=O)N(C)/N=C/c2cnn3ccc(C#N)cc23)c1 | 400 | > 1000 | 990 | – | 1900 | 2400 | – |
| Cc1ccc(C)c(S(=O)(=O)N(C)/N=C/c2cnn3ccc(C#N)cc23)c1 | > 1000 | > 1000 | 100 | – | 880 | 2100 | – |

Second part, led by results:

| IC50 [2] [nM] | IC50 [3] [nM] | IC50 [5] [nM] | solubility [6] [µg/mL] | Compound | IC50 [1] [nM] | IC50 [4] [nM] | Activity (HCT-116) [%] |
| --- | --- | --- | --- | --- | --- | --- | --- |
| 10 | 230 | 4.5 | – | Cc1ccc([N+](=O)[O-])cc1S(=O)(=O)N(CCN1CCOCC1)/N=C/c1cnn2ccc(C#N)cc12 | 540 | 500 | – |
| – | – | – | 0.1 (≈ 0.251 µM) | Cc1ccc([N+](=O)[O-])cc1S(=O)(=O)N(C)/N=C/c1cnn2ccc(C#N)cc12 | 1400 | – | 21.2 |
| > 1000 | > 1000 | > 1000 | – | Cc1ccc(NC(=O)C(F)(F)F)cc1S(=O)(=O)N(C)/N=C/c1cnn2ccc(C#N)cc12 | 9100 | 2300 | – |
| 13 | 280 | 1.5 | – | CCc1ccc([N+](=O)[O-])cc1S(=O)(=O)N(C)/N=C/c1cnn2ccc(C#N)cc12 | 80 | 170 | – |
| 9.3 | 62 | 0.5 | 0.2 (≈ 0.485 µM) | CCN(/N=C/c1cnn2ccc(C#N)cc12)S(=O)(=O)c1cc([N+](=O)[O-])ccc1C | 90 | 30 | – |
| 410 | 1200 | 36 | – | CN(/N=C/c1cnn2ccc(C#N)cc12)S(=O)(=O)c1cccc([N+](=O)[O-])c1 | 690 | 380 | – |
| 16 | 67 | 11 | – | CN(/N=C/c1cnn2ccc(C#N)cc12)C(=O)c1cccc([N+](=O)[O-])c1 | 6000 | 1800 | – |
| 24 | 44 | 2.2 | 0.5 (≈ 1.17 µM) | CN(C)c1ccc([N+](=O)[O-])cc1S(=O)(=O)N(C)/N=C/c1cnn2ccc(C#N)cc12 | 100 | 40 | – |
| 22 | 63 | 0.8 | 0.2 (≈ 0.483 µM) | COc1ccc([N+](=O)[O-])cc1S(=O)(=O)N(C)/N=C/c1cnn2ccc(C#N)cc12 | 50 | 90 | – |
| 230 | 360 | 13 | – | Cc1ccc(Cl)cc1S(=O)(=O)N(C)/N=C/c1cnn2ccc(C#N)cc12 | 540 | 670 | – |
| 310 | 550 | 55 | – | Cc1ccc(F)cc1S(=O)(=O)N(C)/N=C/c1cnn2ccc(C#N)cc12 | 14000 | > 20000 | – |
| 24 | 64 | 0.5 | – | CN(/N=C/c1cnn2ccc(C#N)cc12)S(=O)(=O)c1cc([N+](=O)[O-])ccc1Cl | 350 | 880 | – |
| 59 | 130 | 2.4 | – | Cc1ccc(C#N)cc1S(=O)(=O)N(C)/N=C/c1cnn2ccc(C#N)cc12 | 210 | 280 | – |
